Reference: ChEMBL document CHEMBL4680220, “Synthesis and biological evaluation of acridine-based histone deacetylase inhibitors as multitarget agents against Alzheimer's disease” (Eur J Med Chem, 2020)

What was measured:
[1] = target: T1, Class 1 histone deacetylase (Homo sapiens, UniProt Q13547+O15379+Q92769+Q9BY41); test: Inhibition of class 1 HDAC in human HeLa cell nuclear extract using Boc-Lys(Ac)-AMC as substrate preincubated for 5 mins followed by substrate addition and measured after 30 mins by fluorescence assay; format: cell-based
T1 sequence (O15379 whole entry, looked up, the tested form may be a part): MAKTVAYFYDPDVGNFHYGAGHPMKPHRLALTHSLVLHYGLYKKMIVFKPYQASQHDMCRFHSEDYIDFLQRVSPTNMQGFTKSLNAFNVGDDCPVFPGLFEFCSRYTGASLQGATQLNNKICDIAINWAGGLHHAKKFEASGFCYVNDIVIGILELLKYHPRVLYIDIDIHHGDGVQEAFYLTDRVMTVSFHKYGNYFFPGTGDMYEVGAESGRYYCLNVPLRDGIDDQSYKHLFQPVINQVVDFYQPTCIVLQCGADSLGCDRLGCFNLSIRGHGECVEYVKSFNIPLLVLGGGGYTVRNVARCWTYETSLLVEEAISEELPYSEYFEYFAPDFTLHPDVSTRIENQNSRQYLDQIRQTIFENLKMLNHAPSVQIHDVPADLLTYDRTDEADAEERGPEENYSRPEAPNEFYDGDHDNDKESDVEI
T1 sequence (Q13547 whole entry, looked up, the tested form may be a part): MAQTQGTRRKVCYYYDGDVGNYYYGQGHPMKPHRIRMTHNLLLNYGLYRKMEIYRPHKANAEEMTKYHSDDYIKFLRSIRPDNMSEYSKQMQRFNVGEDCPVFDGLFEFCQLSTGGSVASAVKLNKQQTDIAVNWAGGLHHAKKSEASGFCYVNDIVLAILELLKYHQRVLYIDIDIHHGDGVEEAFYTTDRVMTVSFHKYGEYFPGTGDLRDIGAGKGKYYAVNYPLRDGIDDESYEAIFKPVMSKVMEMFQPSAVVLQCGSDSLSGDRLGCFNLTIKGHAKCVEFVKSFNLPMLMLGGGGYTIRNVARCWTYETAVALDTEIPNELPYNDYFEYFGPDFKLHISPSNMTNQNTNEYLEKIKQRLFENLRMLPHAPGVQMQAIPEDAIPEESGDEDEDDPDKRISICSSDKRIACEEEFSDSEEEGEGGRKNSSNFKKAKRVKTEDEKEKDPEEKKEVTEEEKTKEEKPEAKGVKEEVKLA
T1 sequence (Q92769 whole entry, looked up, the tested form may be a part): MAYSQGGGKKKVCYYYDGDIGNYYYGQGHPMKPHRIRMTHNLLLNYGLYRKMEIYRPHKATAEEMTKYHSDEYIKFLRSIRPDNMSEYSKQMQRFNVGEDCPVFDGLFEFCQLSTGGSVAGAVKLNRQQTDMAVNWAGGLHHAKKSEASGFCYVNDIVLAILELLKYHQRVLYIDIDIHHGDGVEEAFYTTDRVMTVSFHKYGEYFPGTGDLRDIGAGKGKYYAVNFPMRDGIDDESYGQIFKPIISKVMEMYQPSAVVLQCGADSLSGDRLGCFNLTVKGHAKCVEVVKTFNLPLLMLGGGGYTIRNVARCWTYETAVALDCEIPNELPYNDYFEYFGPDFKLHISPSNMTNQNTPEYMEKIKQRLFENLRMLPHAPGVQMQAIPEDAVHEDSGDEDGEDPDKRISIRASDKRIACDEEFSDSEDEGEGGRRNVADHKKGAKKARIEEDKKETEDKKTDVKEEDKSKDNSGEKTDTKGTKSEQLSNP
T1 sequence (Q9BY41 whole entry, looked up, the tested form may be a part): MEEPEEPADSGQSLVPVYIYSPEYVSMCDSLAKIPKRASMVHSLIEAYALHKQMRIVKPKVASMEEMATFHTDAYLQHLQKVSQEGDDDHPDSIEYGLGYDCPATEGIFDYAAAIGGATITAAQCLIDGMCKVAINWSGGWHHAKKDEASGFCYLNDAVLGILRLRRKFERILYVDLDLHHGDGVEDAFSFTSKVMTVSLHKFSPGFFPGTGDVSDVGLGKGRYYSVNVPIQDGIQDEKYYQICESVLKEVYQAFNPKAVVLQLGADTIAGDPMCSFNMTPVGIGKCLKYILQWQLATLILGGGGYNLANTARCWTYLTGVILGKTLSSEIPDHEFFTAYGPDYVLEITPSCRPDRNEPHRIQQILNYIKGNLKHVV

Histone deacetylase 4 = Histone deacetylase 4 (Homo sapiens, UniProt P56524); test: Inhibition of recombinant human N-terminal GST-tagged/C-terminal His-tagged HDAC4 (627 to 1084 residues) expressed in baculovirus expression system using Boc-Lys(TFA)-AMC as substrate preincubated for 5 mins followed by substrate addition and measured after 30 mins by fluorescence assay
Sequence of Histone deacetylase 4 (P56524 whole entry, the tested form may be a part): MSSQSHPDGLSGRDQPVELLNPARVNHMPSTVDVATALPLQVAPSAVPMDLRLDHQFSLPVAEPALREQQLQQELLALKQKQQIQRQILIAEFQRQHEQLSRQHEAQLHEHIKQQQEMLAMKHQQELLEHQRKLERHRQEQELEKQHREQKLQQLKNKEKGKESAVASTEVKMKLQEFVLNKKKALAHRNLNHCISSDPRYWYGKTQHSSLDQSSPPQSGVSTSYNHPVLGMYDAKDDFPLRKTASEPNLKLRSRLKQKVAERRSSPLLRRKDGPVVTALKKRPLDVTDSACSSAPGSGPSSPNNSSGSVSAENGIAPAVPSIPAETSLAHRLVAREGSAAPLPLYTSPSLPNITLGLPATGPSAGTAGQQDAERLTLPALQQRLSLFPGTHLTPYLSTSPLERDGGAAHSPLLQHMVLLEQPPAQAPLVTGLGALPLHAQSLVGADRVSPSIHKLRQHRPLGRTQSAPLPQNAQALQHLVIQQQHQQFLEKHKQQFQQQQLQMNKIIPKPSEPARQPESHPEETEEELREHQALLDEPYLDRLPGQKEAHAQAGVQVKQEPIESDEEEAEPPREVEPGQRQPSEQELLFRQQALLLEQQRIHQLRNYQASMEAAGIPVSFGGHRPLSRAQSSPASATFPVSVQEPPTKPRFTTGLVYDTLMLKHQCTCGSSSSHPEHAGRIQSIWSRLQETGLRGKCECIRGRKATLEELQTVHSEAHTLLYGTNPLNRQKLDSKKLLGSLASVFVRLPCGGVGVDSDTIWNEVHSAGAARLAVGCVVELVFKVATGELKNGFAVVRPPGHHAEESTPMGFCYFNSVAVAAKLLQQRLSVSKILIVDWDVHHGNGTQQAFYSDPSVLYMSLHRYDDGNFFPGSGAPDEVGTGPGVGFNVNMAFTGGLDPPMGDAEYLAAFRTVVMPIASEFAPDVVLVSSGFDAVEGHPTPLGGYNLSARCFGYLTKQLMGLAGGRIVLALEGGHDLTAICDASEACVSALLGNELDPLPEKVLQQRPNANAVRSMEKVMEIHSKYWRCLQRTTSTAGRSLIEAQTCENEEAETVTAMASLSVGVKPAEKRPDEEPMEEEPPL

[2] = target: T2, Protein deacetylase HDAC6 (Homo sapiens, UniProt Q9UBN7); test: Inhibition of recombinant human full-length N-terminal GST-tagged HDAC6 expressed in baculovirus infected Sf9 insect cells using Boc-Lys(Ac)-AMC as substrate preincubated for 5 mins followed by substrate addition and measured after 30 mins by fluorescence assay
T2 sequence (Q9UBN7 whole entry): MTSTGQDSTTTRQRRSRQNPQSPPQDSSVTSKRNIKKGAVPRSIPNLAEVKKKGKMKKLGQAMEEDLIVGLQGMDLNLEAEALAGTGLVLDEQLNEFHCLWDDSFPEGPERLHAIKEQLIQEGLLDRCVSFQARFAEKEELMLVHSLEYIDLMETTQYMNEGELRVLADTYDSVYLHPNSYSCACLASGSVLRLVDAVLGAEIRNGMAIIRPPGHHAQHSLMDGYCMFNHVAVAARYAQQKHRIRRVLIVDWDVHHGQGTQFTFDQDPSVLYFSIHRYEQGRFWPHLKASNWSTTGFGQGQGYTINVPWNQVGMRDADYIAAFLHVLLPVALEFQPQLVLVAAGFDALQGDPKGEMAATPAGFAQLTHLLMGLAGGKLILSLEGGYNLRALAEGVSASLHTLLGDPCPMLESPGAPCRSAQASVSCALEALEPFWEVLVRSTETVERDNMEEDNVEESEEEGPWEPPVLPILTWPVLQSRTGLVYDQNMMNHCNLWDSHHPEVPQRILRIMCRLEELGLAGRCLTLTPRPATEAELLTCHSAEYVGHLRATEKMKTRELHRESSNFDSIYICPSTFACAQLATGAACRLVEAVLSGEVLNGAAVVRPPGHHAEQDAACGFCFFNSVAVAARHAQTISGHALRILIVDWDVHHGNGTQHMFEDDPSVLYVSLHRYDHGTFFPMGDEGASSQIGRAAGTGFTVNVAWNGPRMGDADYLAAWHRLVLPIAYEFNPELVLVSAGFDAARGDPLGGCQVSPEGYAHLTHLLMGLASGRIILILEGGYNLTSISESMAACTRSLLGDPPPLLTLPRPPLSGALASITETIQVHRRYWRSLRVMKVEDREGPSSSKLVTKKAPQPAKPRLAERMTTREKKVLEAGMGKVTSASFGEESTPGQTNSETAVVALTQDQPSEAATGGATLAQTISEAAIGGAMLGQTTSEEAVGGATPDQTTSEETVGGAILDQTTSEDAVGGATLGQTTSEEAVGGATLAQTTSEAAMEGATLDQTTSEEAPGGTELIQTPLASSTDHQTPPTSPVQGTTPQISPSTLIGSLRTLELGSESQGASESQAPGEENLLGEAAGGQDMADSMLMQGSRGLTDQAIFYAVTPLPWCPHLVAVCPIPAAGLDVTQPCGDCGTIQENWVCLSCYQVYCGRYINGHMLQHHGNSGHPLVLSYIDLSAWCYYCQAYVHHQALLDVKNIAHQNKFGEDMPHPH

Histone deacetylase 1 = Histone deacetylase 1 (Homo sapiens, UniProt Q13547); test: Inhibition of recombinant human C-terminal FLAG/His-tagged HDAC1 (1 to 482 residues) expressed in Sf9 insect cells using fluor de lys SIRT1 as substrate preincubated for 5 mins followed by substrate addition and measured after 30 mins by fluorescence assay
Sequence of Histone deacetylase 1 (Q13547 whole entry, the tested form may be a part): as the sequence (Q13547 whole entry, looked up, the tested form may be a part) above

[3] = target: T1, Class 1 histone deacetylase; test: Inhibition of Class 1 HDAC in […] cells assessed as increase in acetylated Histone H3 level measured after 24 hrs by Western blot analysis; format: cell-based; details: for inhibition: Mus musculus
Hippocampal neurone = test: Induction of neurite outgrowth in Sprague-Dawley rat primary hippocampal neurons assessed as increase in length of axonal neurite incubated for 3 days by DAPI staining based immunofluorescence microscopic analysis; format: functional; details: time 3.0 day
Summary of the method: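 Primary hippocampal neurons from embryonic Sprague-Dawley rats, plated on poly-D-lysine and kept in B27-neurobasal medium. Treated with DMSO or compound from DIV3 for three days, fixed at DIV6 in 4% paraformaldehyde. Axons stained with anti-tau, dendrites with anti-MAP2, nuclei with DAPI; fluorescence microscopy. At least 20 neurons traced for number and length of primary, secondary and tertiary neurites.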

[4] = Half life in human liver microsomes at 1 uM preincubated for 3 mins followed by NADPH addition and measured up to 60 mins by LC-MS/MS analysis; format: ADME, Microsome; details: time <=63 min
Summary of the method: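 Mixed-gender human liver microsomes with test article at 1 µM final. Testosterone (5 µM) run separately as control. Mixture without cofactor equilibrated 3 min at 37 °C in a shaking water bath, then started with cofactor. Aliquots taken at 0, 10, 20, 30 and 60 min. CLint = k/P, where k is the elimination rate constant and P is the incubation protein concentration.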

MDR1 [5] = test: Apparent permeability of compound in MDCK-MDR1 cells at 5 uM measured after 2 hrs by LC-MS/MS analysis; format: ADME, cell-based, Canis lupus familiaris; details: dog
Summary of the method: (§1)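 MDR1-MDCK monolayers grown to confluence on collagen-coated microporous membranes. Test article dosed at 5 µM apical (A-to-B) or basolateral (B-to-A) in HBSS with 10 mM HEPES, 15 mM glucose, pH 7.4; receiver buffer has 1% BSA. 37 °C, 5% CO2; donor and receiver sampled at 120 min, quantified by LC-MS/MS (ESI). Duplicate determinations; lucifer yellow flux checks monolayer integrity. Efflux ratio = Papp(B-A)/Papp(A-B).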

MDR1 [6] = test: Efflux ratio of apparent permeability across basolateral to apical side over apical to basolateral side in MDCK-MDR1 cells at 5 uM measured after 2 hrs by LC-MS/MS analysis; format: ADME, cell-based, Canis lupus familiaris; details: dog; summary of the method: as §1

## O=C(NO)c1ccc(Nc2c3ccccc3nc3ccc(Br)cc23)cc1
[1]
  IC50: 0.16 µM
Histone deacetylase 4
  IC50: 7.85 µM
[2]
  IC50: 0.026 µM
Histone deacetylase 1
  IC50: 0.09 µM
[3]
  EC50: 0.58 µM
  inhibition: Dose-dependent effect
Hippocampal neurone
  Activity: Dose-dependent effect
[4]
  half-life at 1 µM: 37.9 min
MDR1 [5]
  Papp at 2 h, 5 µM: 4.57 ×10⁻⁶ cm/s
MDR1 [6]
  efflux ratio at 2 h, 5 µM: 7.42

## O=C(NO)c1ccc(Nc2c3ccccc3nc3ccccc23)cc1
[1]
  IC50: 0.55 µM
Histone deacetylase 4
  IC50: 2.24 µM
[2]
  IC50: 0.025 µM
Histone deacetylase 1
  IC50: 0.34 µM
[3]
  EC50: 7.96 µM
  inhibition: Dose-dependent effect
[4]
  half-life at 1 µM: 33.9 min
MDR1 [5]
  Papp at 2 h, 5 µM: 2.72 ×10⁻⁶ cm/s
